# In ChEMBL document CHEMBL1134962, “Facilely accessible multidrug resistance modulator derived from sucrose” (2002):
# How the values were obtained:
# Assay type in all cases: functional, Homo sapiens
# KB [1] = assay: Percentage inhibition of growth against KB-C2 cells in the presence of colchicine(0.1 ug/mL) was determined when administered at 1 ug/mL
# How it was run: (§1)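 Multidrug-resistant KB-C2 cells were selected from KB-3-1 and kept in colchicine-containing RPMI 1640 with glutamine, kanamycin and 10% newborn calf serum. 10,000 cells per well were preincubated 24 h at 37 °C in 5% CO2. Colchicine plus the test sample were added together and incubated 48 h. Growth was read by MTT (3 h), with the formazan extracted in DMSO.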
# KB 3-1 [2] = assay: Cytotoxicity against KB-3-1 cells was determined when administered at 3 ug/mL
# How it was run: (§2)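 Parental KB-3-1 cells grown in RPMI 1640 with glutamine, kanamycin and 10% newborn calf serum. 10,000 cells per well were preincubated 24 h at 37 °C in 5% CO2. The test sample was then added alone and incubated 48 h. MTT was added for 3 h, and the formazan was extracted with DMSO before the colorimetric read.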
# KB 3-1 [3] = assay: Cytotoxicity against KB-3-1 cells was determined when administered at 1 ug/mL; how it was run: as §2
# KB [4] = assay: Percentage inhibition of growth against KB-C2 cells in the presence of colchicine(0.1 ug/mL) was determined when administered at 10 ug/mL; how it was run: as §1
# KB 3-1 [5] = assay: Cytotoxicity against KB-3-1 cells was determined when administered at 10 ug/mL; how it was run: as §2
# KB [6] = assay: Percentage inhibition of growth against KB-C2 cells in the presence of colchicine(0.1 ug/mL) was determined when administered at 3 ug/mL; how it was run: as §1
# KB [7] = assay: Percentage inhibition of growth against KB-C2 cells in the presence of colchicine (0.1 ug/mL) was determined when administered at 3 ug/mL; how it was run: as §1
SMILES,Growth inhibition (KB [1]),Growth inhibition (KB 3-1 [2]),Growth inhibition (KB 3-1 [3]),Growth inhibition (KB [4]),Growth inhibition (KB 3-1 [5]),Growth inhibition (KB [6]),Growth inhibition (KB [7])
CC(C)CC(=O)OC[C@H]1O[C@H](O[C@]2(COC(=O)CC(C)C)O[C@H](COC(=O)CC(C)C)[C@@H](OC(=O)CC(C)C)[C@@H]2OC(=O)CC(C)C)[C@H](OC(=O)CC(C)C)[C@@H](O)[C@@H]1O,23%,16%,18%,92%,93%,60%,
CC(C)CC(=O)OC[C@H]1O[C@@](COC(=O)CC(C)C)(O[C@H]2O[C@H](CO)[C@@H](OC(=O)CC(C)C)[C@H](O)[C@H]2OC(=O)CC(C)C)[C@@H](OC(=O)CC(C)C)[C@@H]1OC(=O)CC(C)C,39%,10%,2%,88%,40%,79%,
CC(C)CC(=O)OC[C@H]1O[C@@](COC(=O)CC(C)C)(O[C@H]2O[C@H](CO)[C@@H](O)[C@H](O)[C@H]2OC(=O)CC(C)C)[C@@H](OC(=O)CC(C)C)[C@@H]1OC(=O)CC(C)C,40%,21%,10%,93%,92%,76%,
CC(C)CC(=O)OC[C@H]1O[C@@](COC(=O)CC(C)C)(O[C@H]2O[C@H](CO)[C@@H](O)[C@H](OC(=O)CC(C)C)[C@H]2OC(=O)CC(C)C)[C@@H](OC(=O)CC(C)C)[C@@H]1OC(=O)CC(C)C,18%,16%,6%,94%,66%,53%,
CC(C)CC(=O)OC[C@H]1O[C@@](COC(=O)CC(C)C)(O[C@H]2O[C@H](COC(=O)CC(C)C)[C@@H](OC(=O)CC(C)C)C(OC(=O)CC(C)C)[C@H]2OC(=O)CC(C)C)[C@@H](OC(=O)CC(C)C)[C@@H]1OC(=O)CC(C)C (stereo partly specified),4%,15%,10%,24%,25%,12%,
CC(C)CC(=O)O[C@@H]1[C@@H](OC(=O)CC(C)C)[C@@H](O[C@]2(CO)O[C@H](CO)[C@@H](OC(=O)CC(C)C)[C@@H]2OC(=O)CC(C)C)O[C@H](CO)[C@H]1OC(=O)CC(C)C,65%,8%,9%,97%,98%,,92%
